Source: ChEMBL document CHEMBL1155099, “Natural products in parallel synthesis: triazole libraries of nonactic acid” (2008)
Activity calls are given as the source filed them.

Columns and labels:
Type in all cases: functional, organism-based
Cryptococcus neoformans = assay: Antifungal activity against Cryptococcus neoformans at 1 mM by almar blue dye reduction assay
Summary of the method: (§1)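 Single-point primary screen at 1 mM using Alamar Blue dye reduction as the growth read-out.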

Pseudomonas aeruginosa = assay: Antibacterial activity against Pseudomonas aeruginosa at 1 mM by almar blue dye reduction assay; summary of the method: as §1
Bacillus subtilis = assay: Antibacterial activity against Bacillus subtilis at 1 mM by almar blue dye reduction assay; summary of the method: as §1
Saccharomyces cerevisiae = assay: Antifungal activity against Saccharomyces cerevisiae at 1 mM by almar blue dye reduction assay; summary of the method: as §1
Escherichia coli = assay: Antibacterial activity against Escherichia coli at 1 mM by almar blue dye reduction assay; summary of the method: as §1
Bacillus cereus = assay: Antibacterial activity against Bacillus cereus at 1 mM by almar blue dye reduction assay; summary of the method: as §1
Candida albicans = assay: Antifungal activity against Candida albicans at 1 mM by almar blue dye reduction assay; summary of the method: as §1
Staphylococcus aureus = assay: Antibacterial activity against Staphylococcus aureus at 1 mM by almar blue dye reduction assay; summary of the method: as §1
Bacillus anthracis = assay: Antibacterial activity against Bacillus anthracis at 1mM by almar blue dye reduction assay

Measured: Activity

CCC(=O)OCC#Cc1cn([C@H](C)CC2CCC([C@@H](C)C(=O)N3CCCC3)O2)nn1 (single isomer, unassigned)
inactive: all assays above

COc1cccc(OCC#Cc2cn([C@H](C)C[C@@H]3CC[C@H]([C@@H](C)C(=O)N4CCCC4)O3)nn2)c1OC
inactive: all assays above

COCCNCC#Cc1cn([C@H](C)C[C@@H]2CC[C@H]([C@@H](C)C(=O)N3CCN(CC4CCCO4)CC3)O2)nn1 (some centres not stated)
inactive: all assays above

C[C@H](CC1CCC([C@@H](C)C(=O)N2CCN(CC3CCCO3)CC2)O1)n1cc(C#CCNC(=O)OCc2ccccc2)nn1 (single isomer, unassigned)
inactive: all assays above

C[C@H](C[C@@H]1CC[C@H]([C@@H](C)C(=O)N2CCCC2)O1)n1cc(C#CCc2ccccc2)nn1
inactive: all assays above

CCCNC(=O)NCC#Cc1cn([C@H](C)CC2CCC([C@@H](C)C(=O)NC(C)C)O2)nn1 (single isomer, unassigned)
inactive: all assays above

CCN(CC)C(=O)[C@H](C)[C@H]1CC[C@@H](C[C@@H](C)n2cc(C#Cc3ccccn3)nn2)O1
inactive: all assays above

COc1cccc(OCC#Cc2cn([C@H](C)C[C@@H]3CC[C@H]([C@@H](C)C(=O)NC(C)C)O3)nn2)c1OC
inactive: all assays above

CC(C)NC(=O)[C@H](C)[C@H]1CC[C@@H](C[C@@H](C)n2cc(C#Cc3ccc(-c4ccccc4)cc3)nn2)O1
inactive: all assays above

C[C@H](C[C@@H]1CC[C@H]([C@@H](C)C(=O)N(C)Cc2ccccc2)O1)n1cc(C#CCN2CCC(c3ccccc3)CC2)nn1
inactive: all assays above

C[C@H](C[C@@H]1CC[C@H]([C@@H](C)C(=O)N(C)Cc2ccccc2)O1)n1cc(C#Cc2cccc3ccccc23)nn1
inactive: all assays above

CCN(CC)C(=O)[C@H](C)[C@H]1CC[C@@H](C[C@@H](C)n2cc(C#CCOC)nn2)O1
inactive: all assays above

CC(C)NC(=O)[C@H](C)[C@H]1CC[C@@H](C[C@@H](C)n2cc(C#CCN(C)CCc3ccccc3)nn2)O1
inactive: all assays above

COCCNCC#Cc1cn([C@H](C)C[C@@H]2CC[C@H]([C@@H](C)C(=O)N3CCCC3)O2)nn1
inactive: all assays above

CCCCN(CC#Cc1cn([C@H](C)C[C@@H]2CC[C@H]([C@@H](C)C(=O)N(CC)CC)O2)nn1)CCCC
inactive: all assays above

COCCNCC#Cc1cn([C@H](C)C[C@@H]2CC[C@H]([C@@H](C)C(=O)N(C)Cc3ccccc3)O2)nn1
inactive: all assays above

CCC(=O)OCC#Cc1cn([C@H](C)CC2CCC([C@@H](C)C(=O)N(CC)CC)O2)nn1 (single isomer, unassigned)
inactive: all assays above

C[C@H](C[C@@H]1CC[C@H]([C@@H](C)C(=O)N2CCN(CC3CCCO3)CC2)O1)n1cc(C#CCN2CCC(c3ccccc3)CC2)nn1 (some centres not stated)
inactive: all assays above
